This note sets out measurements from paper PMC3270411 (Chemistry & biology, 2012).

The structures appear in SMILES notation.

The target in one assay is MAPK8 (JNK1) (Homo sapiens, UniProt P45983). Briefly: Z'-lyte JNK1 kinase assay. The format is biochemical. Particulars: relative to JNK-IN-2.
Assay [1] relates to c-Jun phosphorylation in HeLa and A375 cells. Briefly: cellular c-Jun phosphorylation, statements for both assay formats. In kind it is cell-based. As to conditions: tested in parallel in HeLa and A375 formats.
Assay [2] relates to c-Jun phosphorylation (pSer73) in HeLa cells. Kind of assay: LanthaScreen TR-FRET c-Jun phosphorylation assay in HeLa cells. The format is cell-based. Particulars: read-out: p-c-Jun EC50 (nM) Hela; Hela cells, TNF-α stimulation, TR-FRET. The procedure, abridged:
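HeLa cells stably expressing GFP-c-Jun(1–79), 10,000/well in Opti-MEM with 0.5% charcoal/dextran-treated FBS, 25 mM Hepes pH 7.3, no phenol red; overnight. Pretreated 90 min with compound, then 30 min with 5 ng/ml TNF-α. Lysed in buffer containing 2 nM terbium anti-c-Jun pSer73 antibody; 60 min equilibration at room temperature. TR-FRET: excitation 340 nm, ratio Em 520/Em 490.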
For orientation: In TR-FRET formats the signal depends on donor and acceptor labels being close together.

For assay [3], the system named is c-Jun phosphorylation (phospho Ser73) in A375 cells. In kind it is cell-based. As to conditions: read-out: p-c-Jun EC50 (nM) A375; A375 cells, anisomycin stimulation, microscopy.
The target in a further assay is JNK1 (Homo sapiens, UniProt P45983). Briefly: intact protein and peptide mass spectrometry of inhibitor-labeled JNK1. In kind it is binding. Particulars: recombinant JNK1, 5-fold excess of compound; Cys 116.
JNK1, sequence (P45983 26-321 limits assumed): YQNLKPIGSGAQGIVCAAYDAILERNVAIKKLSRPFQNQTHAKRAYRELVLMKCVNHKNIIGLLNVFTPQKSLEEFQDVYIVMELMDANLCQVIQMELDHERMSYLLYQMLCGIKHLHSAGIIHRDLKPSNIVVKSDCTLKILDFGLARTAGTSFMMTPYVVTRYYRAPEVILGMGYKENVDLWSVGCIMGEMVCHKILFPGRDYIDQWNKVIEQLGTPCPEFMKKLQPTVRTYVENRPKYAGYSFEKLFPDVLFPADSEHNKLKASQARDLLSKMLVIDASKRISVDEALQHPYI
Assay [4] deals with JNK1/2/3. Kind of assay: Z'-lyte JNK kinase assays, statements for JNK1/2/3 together. In kind it is biochemical.
Assay [5] deals with JNK1/2/3. Briefly: KinomeScan 400-kinase panel profiling. The format is binding. As to conditions: 10 μM.
A further assay concerns JNK. Briefly: pulse-chase ATP-biotin binding kinetics assay in A375 cells. The format is cell-based. As to conditions: 1μM compound, protection from ATP-biotin labeling. The procedure, abridged:
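A375 cells treated with 1 μM test compound for 1–5 h, then washed three times in PBS. Lysed in NP-40/CHAPS buffer for 30 min at 4°C, cleared, and gel-filtered into HEPES kinase buffer (about 5–15 mg/ml protein). Lysate labelled with 5 μM ATP-biotin probe for 1 h, reduced with DTT, alkylated with iodoacetamide, and pulled down on streptavidin for 2 h. Read-out: SDS-PAGE and JNK immunoblot.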

The next assay deals with JNK3 (Homo sapiens, UniProt P53779). Kind of assay: in vitro covalent binding kinetics with purified JNK3. As to conditions: 27 molar excess of compound. The procedure, abridged:
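Purified JNK3 incubated with 1 μM test compound for varying times, then ATP-biotin probe 5 μM for 10 min. Protein denatured with an equal volume of 8 M urea and gel-filtered. Biotinylated protein captured on streptavidin beads for 2 h, washed, boiled 10 min at 95°C, run on SDS-PAGE and immunoblotted for JNK.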

MAPK8 (JNK1), sequence (P45983 whole entry): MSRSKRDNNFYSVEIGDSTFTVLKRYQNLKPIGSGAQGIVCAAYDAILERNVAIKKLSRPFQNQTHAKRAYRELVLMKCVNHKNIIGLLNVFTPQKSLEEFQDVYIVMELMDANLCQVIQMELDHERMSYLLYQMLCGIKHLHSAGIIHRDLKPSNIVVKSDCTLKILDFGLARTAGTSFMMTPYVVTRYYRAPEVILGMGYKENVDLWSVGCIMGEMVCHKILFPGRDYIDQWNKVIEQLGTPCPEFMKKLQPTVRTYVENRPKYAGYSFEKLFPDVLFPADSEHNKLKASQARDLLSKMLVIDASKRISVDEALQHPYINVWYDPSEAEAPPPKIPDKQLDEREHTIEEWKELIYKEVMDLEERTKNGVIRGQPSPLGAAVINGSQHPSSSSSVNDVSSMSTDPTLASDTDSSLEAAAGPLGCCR
JNK3, sequence (P53779 whole entry): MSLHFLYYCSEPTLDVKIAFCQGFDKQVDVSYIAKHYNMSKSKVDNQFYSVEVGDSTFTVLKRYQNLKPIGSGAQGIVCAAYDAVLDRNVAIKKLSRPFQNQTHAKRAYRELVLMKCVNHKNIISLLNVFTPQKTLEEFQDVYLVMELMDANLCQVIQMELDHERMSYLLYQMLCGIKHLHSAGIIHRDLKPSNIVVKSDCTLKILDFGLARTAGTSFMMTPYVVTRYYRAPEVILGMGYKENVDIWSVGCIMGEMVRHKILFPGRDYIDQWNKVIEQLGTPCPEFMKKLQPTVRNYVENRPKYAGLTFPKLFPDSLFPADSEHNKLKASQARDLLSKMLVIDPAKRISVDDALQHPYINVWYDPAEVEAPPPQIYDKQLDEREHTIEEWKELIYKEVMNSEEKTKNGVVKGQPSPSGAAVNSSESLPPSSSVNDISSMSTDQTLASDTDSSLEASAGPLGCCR

For `CN(C)C/C=C/C(=O)NCc1ccc(C(=O)Nc2cccc(Nc3nccc(-c4cccnc4)n3)c2)cc1` [JNK-IN-4], the “fold increase in biochemical IC50 against JNK1” value on MAPK8 (JNK1) amounted to 3 fold.
As for `Oc1c2ccccc2c2c3c(cccc13)N=N2` [SP-600125], in assay [1], the “IC50s for inhibition of c-Jun phosphorylation in both assay formats” value is listed as “micromolar range”.
For the molecule `N#CC(c1ccnc(NCCc2cccnc2)n1)c1nc2ccccc2s1` (stereo not drawn) [AS601245, reference compound], the “IC50s for inhibition of c-Jun phosphorylation in both assay formats” value in [1] was “micromolar range”. Besides, the half-maximal effective concentration (EC50) was found to be 2020 nM in assay [2] and 2400 nM in [3].
As for `CN(C)C/C=C/C(=O)Nc1ccc(C(=O)Nc2cccc(Nc3nccc(-c4cccnc4)n3)c2)cc1` [JNK-IN-2], on JNK1, the “covalent modification of JNK1 (mass spectrometry)” value is listed as “covalent addition of one molecule”. The concentration for a half-maximal effect (EC50) turned out to be 704 nM in assay [2] and 2400 nM in assay [3]. Further, at JNK1/2/3 [4] (read-out: IC50 for inhibition of JNK kinase activity, Z'-lyte assay format), the half-inhibitory concentration (IC50) is about 1000 nM.
Take `Cc1ccc(NC(=O)c2ccc(NC(=O)/C=C/CN(C)C)cc2)cc1Nc1nccc(-c2cccnc2)n1` [JNK-IN-1]: in the assay on JNK1/2/3 [5], the “binding to JNK1/2/3 in kinase selectivity profiling” value is listed as “significant binding”. Moreover, the “IC50 for inhibition of JNK kinase activity” value on JNK1/2/3 [4] (Z'-lyte assay format) was “single digit micromolar”.
For `C=CC(=O)Nc1cccc(C(=O)Nc2ccc(Nc3nccc(-c4cccnc4)n3)cc2)c1` [JNK-IN-5], the EC50 was 118 nM in assay [2] and 32 nM in assay [3]. Besides, the “incubation time required to modify JNK to background levels” value in the assay with JNK is given as “Three”. The “time to completely label JNK3” value on JNK3 worked out at 45 min. The “fold lower IC50 against JNK1, 2 and 3” value in the assay with JNK1/2/3 [4] (compared with JNK-IN-2) was 500 fold.
With `Cc1ccc(C(=O)Nc2ccc(Nc3nccc(-c4cccnc4)n3)cc2)cc1NC(=O)/C=C/CN(C)C` [JNK-IN-10], the concentration for a half-maximal effect (EC50) in assay [2] amounted to 173 nM; in assay [3], 141 nM.

In general, EC50 refers to the concentration giving half of the maximal effect. What is called IC50 is the concentration needed to halve the response being measured.
